From ChEMBL document CHEMBL1129588, “Development of potent thrombin receptor antagonist peptides” (J Med Chem, 1996) come the findings set out here.

Assay [1] deals with T1, Proteinase-activated receptor 1 (Homo sapiens, UniProt P25116).
T1 sequence (P25116 whole entry): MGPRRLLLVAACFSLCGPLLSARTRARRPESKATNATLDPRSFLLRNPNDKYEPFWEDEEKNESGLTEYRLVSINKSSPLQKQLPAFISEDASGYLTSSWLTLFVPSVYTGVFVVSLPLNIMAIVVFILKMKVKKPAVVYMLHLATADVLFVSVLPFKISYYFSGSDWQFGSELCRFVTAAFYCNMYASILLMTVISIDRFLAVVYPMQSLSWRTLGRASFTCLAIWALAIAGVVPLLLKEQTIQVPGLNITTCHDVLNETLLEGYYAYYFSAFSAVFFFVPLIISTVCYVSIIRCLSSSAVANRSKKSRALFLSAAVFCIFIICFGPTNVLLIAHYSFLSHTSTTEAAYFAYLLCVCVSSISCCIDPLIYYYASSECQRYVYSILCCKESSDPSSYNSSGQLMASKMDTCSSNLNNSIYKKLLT

For assay [2], the target named is T1, Proteinase-activated receptor 1. Description: Concentration of compound required to inhibit agonist ([…], at 3 uM) induced platelet aggregation by 50%; PA=not experimentally achieved. In kind it is functional. The method in brief:
(§1)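 Gel-filtered human platelets in a microtiter turbidity aggregation assay, preincubated with test peptide and then stimulated with SFLLRNP-NH₂ at 3 μM. […] N is the number of determinations.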

Assay [3] shares this target. Nature of the assay: Concentration of compound required to inhibit agonist ([…], at 3 uM) induced platelet aggregation by 50%;PA=not experimentally achieved. In kind it is functional. The essentials: as §1
Assay [4] has the same target. Nature of the assay: Effective concentration of compound for stimulation of 50% maximum platelet aggregation; PA=not experimentally achieved. The class given is functional. The essentials: (§2)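 Peptides were added alone to gel-filtered human platelets, and aggregation was read by microtiter turbidity. EC₅₀ is the concentration stimulating 50% of maximum aggregation. N is the number of determinations. A peptide is called a partial agonist where maximum aggregation was not reached experimentally.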

The nature of assay [5]: Concentration to stimulate human platelet aggregation. In kind it is functional. The essentials:
as §2

pEC50, pIC50: −log10 of the molar value. Non-standard residues stand in square brackets, D forms with d. Residues, ends and D or L forms follow the SMILES beside them. *: point of attachment. Phe(4-guanidino) = N=C(N)Nc1ccc(C[C@H](N)C(=O)O)cc1; Phe(4-F) = N[C@@H](Cc1ccc(F)cc1)C(=O)O; Thiophene3carbonyl = O=C(c1ccsc1)*; X1 = O=C(c1ccoc1)*

In assay [1], `C/C=C/C=C/CC(=O)N(C(C)=O)[C@@H](Cc1ccc(F)cc1)C(=O)N[C@@H](Cc1ccc(NC(=N)N)cc1)C(=O)N[C@@H](CC(C)C)C(=O)N[C@@H](CCCN=C(N)N)C(N)=O` showed a pIC50 of 7.62. Also, in assay [2], the IC50 result was “Not Active”.
For the compound `CC(C)C[C@H](NC(=O)[C@H](Cc1ccc(NC(=N)N)cc1)NC(=O)[C@H](Cc1ccc(F)cc1)NC(=O)c1ccoc1)C(=O)N[C@@H](CCCN=C(N)N)C(N)=O` (X1-[Phe(4-F)][Phe(4-guanidino)]LR-NH2), the EC50 entry in assay [3] was “Not Active”. This compound also gave a pIC50 in assay [1] of 7.54.
As for `CC(C)C[C@H](NC(=O)[C@H](Cc1ccc(NC(=N)N)cc1)NC(=O)[C@H](Cc1ccc(F)cc1)NC(=O)c1ccsc1)C(=O)N[C@@H](CCCN=C(N)N)C(N)=O` (Thiophene3carbonyl-[Phe(4-F)][Phe(4-guanidino)]LR-NH2), in assay [4], the EC50 result was “Not Active”. The pIC50 in assay [1] is 7.62.
In assay [5], `CC(C)C[C@H](NC(=O)[C@H](CC(C)C)NC(=O)[C@H](Cc1ccc(NC(=N)N)cc1)NC(=O)[C@@H](N)CO)C(=O)N[C@@H](CCCN=C(N)N)C(N)=O` showed a negative logarithm of the EC50 (pEC50) below 3.52.

In general, pIC50 refers to the IC50 on a negative log10 scale, so that one unit is a factor of ten. The low end stands for a large IC50, the high end for a small IC50. What is called pEC50 is −log10 of the EC50, conventionally taken in molar units. A high value points to a low EC50.
